Experimental data from ChEMBL document CHEMBL1152963, “Synthesis and antimicrobial activity of 4-hydroxy-4-(pyridyl)alk-3-en-2-ones” (2009).
Converted amounts (≈) assume the structure as drawn.

How the values were obtained:
Format in all cases: functional
Escherichia coli = experiment: Antimicrobial activity against Escherichia coli […] after 24 hrs by dilution susceptibility assay
Method in brief: (§1)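 Broth microdilution MIC per CLSI recommendations, ATCC strains, 96-well format, no agitation; inoculum 2 × 10⁵ bacterial cells per well; incubated 24 h at 37 °C; MIC as average of 3 independent experiments.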

Bacillus subtilis = experiment: Antimicrobial activity against Bacillus subtilis ATCC 11229 after 24 hrs by dilution susceptibility assay; conditions: ATCC 11229, 24 h; method in brief: as §1
Staphylococcus aureus = experiment: Antimicrobial activity against Staphylococcus aureus ATCC 6538 after 24 hrs by dilution susceptibility assay; conditions: ATCC 6538, 24 h; method in brief: as §1

CCC(=O)/C=C(\O)c1cccnc1
MIC (Escherichia coli): 379 µg/mL (≈ 2140 µM) | MIC (Bacillus subtilis): 374 µg/mL (≈ 2110 µM) | MIC (Staphylococcus aureus): 380 µg/mL (≈ 2150 µM)

CCCCC(=O)/C=C(\O)c1cccnc1
MIC (Escherichia coli): 95.4 µg/mL (≈ 465 µM) | MIC (Bacillus subtilis): 95.4 µg/mL (≈ 465 µM) | MIC (Staphylococcus aureus): 95.5 µg/mL (≈ 465 µM)

O=C(/C=C(\O)c1cccnc1)c1ccccc1
MIC (Escherichia coli): 95.8 µg/mL (≈ 425 µM) | MIC (Bacillus subtilis): 94.6 µg/mL (≈ 420 µM) | MIC (Staphylococcus aureus): 95.1 µg/mL (≈ 422 µM)

CCCCC(=O)/C=C(\O)c1ccccn1
MIC (Escherichia coli): 47.7 µg/mL (≈ 232 µM) | MIC (Bacillus subtilis): 48.1 µg/mL (≈ 235 µM) | MIC (Staphylococcus aureus): 96.5 µg/mL (≈ 470 µM)

CC(=O)/C=C(\O)c1cccnc1
MIC (Escherichia coli): 402 µg/mL (≈ 2460 µM) | MIC (Bacillus subtilis): 397 µg/mL (≈ 2430 µM) | MIC (Staphylococcus aureus): 392 µg/mL (≈ 2400 µM)

CCCC(=O)/C=C(\O)c1ccccn1
MIC (Escherichia coli): 97.8 µg/mL (≈ 512 µM) | MIC (Bacillus subtilis): 97.2 µg/mL (≈ 509 µM) | MIC (Staphylococcus aureus): 192 µg/mL (≈ 1000 µM)

O=C(/C=C(\O)c1ccccn1)c1ccccc1
MIC (Escherichia coli): 24.1 µg/mL (≈ 107 µM) | MIC (Bacillus subtilis): 24.5 µg/mL (≈ 109 µM) | MIC (Staphylococcus aureus): 47.4 µg/mL (≈ 210 µM)

CC1(C)S[C@@H]2[C@H](NC(=O)[C@H](N)c3ccccc3)C(=O)N2[C@H]1C(=O)O [AMPICILLIN]
MIC (Escherichia coli): 6.99 µg/mL (≈ 20 µM) | MIC (Bacillus subtilis): 12.5 µg/mL (≈ 35.7 µM) | MIC (Staphylococcus aureus): 3.19 µg/mL (≈ 9.13 µM)

CC(=O)/C=C(\O)c1ccccn1
MIC (Escherichia coli): 379 µg/mL (≈ 2320 µM) | MIC (Bacillus subtilis): 190 µg/mL (≈ 1160 µM) | MIC (Staphylococcus aureus): 46.9 µg/mL (≈ 287 µM)

CCC(=O)C(C)C(=O)c1ccccn1 (stereo unspecified)
MIC (Escherichia coli): 391 µg/mL (≈ 2040 µM) | MIC (Bacillus subtilis): 786 µg/mL (≈ 4110 µM) | MIC (Staphylococcus aureus): 758 µg/mL (≈ 3960 µM)

CCCC(=O)/C=C(\O)c1cccnc1
MIC (Escherichia coli): 94.1 µg/mL (≈ 492 µM) | MIC (Bacillus subtilis): 200 µg/mL (≈ 1050 µM) | MIC (Staphylococcus aureus): 193 µg/mL (≈ 1010 µM)

CCC(=O)/C=C(\O)c1ccccn1
MIC (Escherichia coli): 195 µg/mL (≈ 1100 µM) | MIC (Bacillus subtilis): 211 µg/mL (≈ 1190 µM) | MIC (Staphylococcus aureus): 23.6 µg/mL (≈ 133 µM)
